In the library only some 1.2% were active in any assay of this set; here they are far more common.
SUMO HTRF inh – blocks human SUMOylation mediated by UBC9; 0.36% of 290,000 active; inhibition, % at 35 µM; P63279; HTRF SUMOylation assay, SAE1/SAE2 + UBC9, in vitro; in the data active = inhibition above about 50%, passing the limit was not always enough
Target sequence (P63279 whole entry, looked up): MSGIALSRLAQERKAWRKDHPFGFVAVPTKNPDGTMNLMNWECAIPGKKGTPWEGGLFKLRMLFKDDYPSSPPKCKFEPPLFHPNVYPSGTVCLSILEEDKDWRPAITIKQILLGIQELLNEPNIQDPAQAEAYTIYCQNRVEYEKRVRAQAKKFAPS
Fh CTSL1 inh – counter-screen for PFM18AAP inhibitors: inhibitors of F. hepatica cathepsin L1. recombinant F. hepatica cathepsin L1, Z-Leu-Arg-MCA fluorescence. inhibition, % at 5.96 µM. 0.49% of 300,000 active;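 active = inhibition above the mean of all tested compounds plus 3 SD, set per screening campaign, cut at about 17% in these data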
TDP2 absorb – blocks human TDP2 phosphodiesterase activity; O95551; recombinant TDP2, T5PNP hydrolysis, p-nitrophenol absorbance 415 nm; inhibition, % at 12.8 µM; 0.34% of 370,000 active; AID 720702;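 active = inhibition above the mean of all tested compounds plus 3 SD, set per campaign, cut at about 25% in these data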
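System: recombinant human TDP2 / Amount: 120 nM TDP2 per well / Also added: 5 mM T5PNP chromogenic substrate / Doses: 12.8 µM single point, 1% DMSO / Incubation: 2 h at 37 °C / Detection: p-Nitrophenol epi absorbance / Evaluation: % inhibition relative to enzyme-containing and enzyme-free wells / Repeats: singlicate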
NSD2 HMT inh – inhibitors of human histone methyltransferase NSD2. AID 743445. NSD2 peptide methylation, AlphaScreen, 120 min. O96028. inhibition, % at 12.5 µM. 0.54% of 310,000 active; in the data active = inhibition above about 50%
Alpha artifact – AlphaScreen assay artifact in NSD2 counter-screen; shares compounds with NSD2 HMT inh; AlphaScreen artifact counterscreen, preloaded methylated H4 peptide; AC35, µM (top dose mostly 10 µM); 9.4% of 1,500 active; call rule not given here
Hits are given with their value; 0 = inactive; - = no result given.

SMILES | SUMO HTRF inh | Fh CTSL1 inh | TDP2 absorb | NSD2 HMT inh | Alpha artifact
O=C(CCc1ccccc1)NCCCN1CCOCC1 | 0 | 0 | 0 | 98.2 | 0
CN(C)Cc1c(O)ccc2c3c(c(=O)oc12)CCCCC3 | 0 | 0 | 0 | 0 | -
Cn1cnnc1Sc1nc([N+](=O)[O-])nn1C | 0 | 0 | 0 | 0 | -
O=C(Nc1cccc(C(F)(F)F)c1)c1cc(-c2ccco2)on1 | 0 | 0 | 0 | 92 | 0
C=CCNC1=C(Cl)C(=O)c2ccccc2C1=O | 0 | 0 | 0 | 91.6 | 0
O=C(/C=C/c1ccc(O)c(O)c1)OC1C(O)CC(OC(=O)/C=C/c2ccc(O)c(O)c2)(C(=O)O)CC1O (configuration not stated) | 0 | 0 | 0 | 66.2 | 0
COc1cc(NC(=O)c2c(Cl)cnn2C)c(OC)cc1Cl | 0 | 0 | 0 | 0 | -
CC(C)c1nc2oc3c(NCC4CCCO4)ncnc3c2c2c1COC(C)(C)C2 (configuration not stated) | 0 | - | 0 | 54 | 0
Cc1c(NC(=O)CN2C(=O)C(=O)c3ccccc32)c(=O)n(-c2ccccc2)n1C | 0 | 0 | 0 | 56.0 | 0
CC1(C)Cc2c(c(-c3ccco3)[nH]c(=O)c2C#N)CS1 | 0 | 0 | 0 | 94.2 | 0
NC1=C(Br)C(=O)c2ccccc2C1=O | 0 | 35.2 | 0 | 57.4 | 0
CC(=O)Nc1ccc(NC2=C/C(=N/S(=O)(=O)c3cccs3)c3ccccc3C2=O)cc1 | - | 102.2 | 77.0 | 83.0 | 0
CC1CN(Cc2nc3c(c(=O)n(C)c(=O)n3C)n2CCCc2ccccc2)CC(C)O1 (configuration not stated) | - | 0 | 0 | 109.0 | 0
CCCC(C(=O)NC(C)(C)C)N(CC1CCCO1)C(=O)CNS(=O)(=O)c1ccc(F)cc1 (configuration not stated) | 0 | 0 | 0 | 83.2 | 0
CCCCc1ccc(NC(=O)CSc2nc(=O)n(CCN(C)C)c3c2CCC3)cc1 | - | 0 | 0 | 0 | -
CC1SC(C)C(=O)N(CC(=O)NC2CCCCC2)C1=O (configuration not stated) | 0 | - | 0 | 0 | -
CCc1nc2sc3ccccc3c(=O)c2c(=O)n1Cc1ccco1 | 0 | 0 | 0 | 0 | -
Cc1ccc(S(=O)(=O)C(C#N)c2nc3ccccc3nc2N2CCN(C)CC2)cc1 (configuration not stated) | 0 | 0 | 0 | 0 | -
O=C(O)CC(C(=O)O)N1C(=O)/C(=C/c2ccc(-c3nc4ccccc4s3)o2)SC1=S (configuration not stated) | 0 | 0 | 0 | 67 | 0
Cn1c(SCC#N)nc2ccccc2c1=O | 0 | 0 | 0 | 0 | -
COc1ccc(CN(C(=O)CN2C(=O)NC3(CCC(C)CC3)C2=O)C(C)Cc2cccs2)cc1 (configuration not stated) | - | - | 0 | 55 | 0
CCN(CC)CCCNC1=C(Cl)C(=O)c2ccccc2C1=O | 0 | 17 | 0 | 112 | 0
COc1ccc(C(=O)N(Cc2cccs2)C2CCS(=O)(=O)C2)cc1 (configuration not stated) | 0 | 0 | 0 | 100 | 0
COC(=O)CCCn1cc(CN2CC(N(C)C)CS2(=O)=O)nn1 (configuration not stated) | - | - | 0 | - | -
O=[N+]([O-])c1ccc(-[n+]2nc(-c3ccccc3)nn2-c2ccccc2)cc1 | 0 | 0 | 0 | 81.0 | 0.914µM
SMILES | SUMO HTRF inh | Fh CTSL1 inh | TDP2 absorb | NSD2 HMT inh | Alpha artifact
CCOC(=O)Nc1ccc(=O)n(Cc2c(Cl)cccc2Cl)c1 | 0 | 0 | 0 | 85 | 0
CC(=O)Nc1ccc(NC(=O)C(C)OC(=O)c2ccccc2NS(=O)(=O)c2cccs2)cc1 (configuration not stated) | 0 | 0 | 0 | 0 | -
O=C(O)c1cccc(NC2=C(Cl)C(=O)c3ccccc3C2=O)c1 | 0 | - | 0 | 98.7 | 0
CNCCCC12CCC(c3ccccc31)c1ccccc12 | 0 | 0 | 0 | 84 | 0
CNCc1ccccc1OCc1ccc(F)cc1 | 0 | 0 | 0 | 60 | 0
CCn1cnc2c(NCc3cccnc3)nc(C#N)nc21 | - | - | 0 | - | -
CC1(C(=O)NCc2cccc(Cl)c2)Cc2c(-c3ccc4c(c3)OCO4)ccnc2O1 (configuration not stated) | - | - | 0 | 0 | -
O=C1C=CC(=O)c2c(O)c(N3CCN(CCOCCO)CC3)c(Br)c(O)c21 | - | - | 0 | 81.1 | 0
CCCc1nc2sc3ccccc3c(=O)c2c(=O)n1Cc1ccccc1 | - | - | 0 | 61.4 | 0
N=C1/C(=C\c2coc3ccccc3c2=O)C(=O)N=C2SC(c3ccncc3)=NN12 | 0 | 0 | 0 | 97.9 | 0
CC1CCN(C2=C(NS(=O)(=O)c3ccc(Br)cc3)C(=O)c3ccccc3C2=O)CC1 | 0 | 0 | 0 | 0 | -

Source: PubChem BioAssay
